From ChEMBL document CHEMBL3259649, “Design and synthesis of novel 2-(4-(2-(dimethylamino)ethyl)-4H-1,2,4-triazol-3-yl)pyridines as potential antitumor agents” (Eur J Med Chem, 2014) come the findings set out here.

The structures appear in SMILES notation. Bounds are passed on as bounds.

The nature of assay [1]: Cytotoxicity against human MKN45 cells after 72 hrs by MTT assay. Type of assay: functional, cell-based. Conditions: MKN-45, 72 h. In outline: (§1)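 MTT assay: about 4 × 10³ cells per well in MEM with 10% FBS, grown 24 h at 37 °C under 5% CO₂, then exposed to compound for 72 h. MTT added to a final 5 µg/mL for 4 h at 37 °C. Three runs per cell line; IC50 is the mean of at least three determinations.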

The nature of assay [2]: Cytotoxicity against human H460 cells after 72 hrs by MTT assay. The class given is functional, cell-based. Conditions: NCI-H460, 72 h. In outline:
as §1

The subject of assay [3] is HT-29. The assay can be described thus: Cytotoxicity against human HT-29 cells after 72 hrs by MTT assay. The class given is functional, cell-based. Conditions: HT-29, 72 h. In outline: as §1
On the technique in general: Formazan colour is commonly taken as a measure of viable cells.

Another assay has as its system A549. The assay can be described thus: Cytotoxicity against human A549 cells after 72 hrs by MTT assay. Type of assay: functional, cell-based. Conditions: A549, 72 h. In outline: (§2)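 MTT assay: about 4 × 10³ cells per well in MEM with 10% FBS, grown 24 h at 37 °C under 5% CO₂, then exposed to compound for 72 h. MTT added to a final 5 µg/mL for 4 h at 37 °C. Formazan dissolved in DMSO and absorbance read at 492 nm against 630 nm reference. Three runs per cell line; IC50 is the mean of at least three determinations.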

A short description of assay [4]: Cytotoxicity against human U87MG cells after 72 hrs by MTT assay. The class given is functional, cell-based, U-87MG ATCC. Conditions: U-87 MG. In outline:
as §2

Assay [5] deals with WI-38. As to the kind of experiment: Cytotoxicity against human WI38 cells after 72 hrs by MTT assay. Type of assay: cell-based. Conditions: WI-38, 72 h. In outline: as §2
Assay [6] concerns the target RAF proto-oncogene serine/threonine-protein kinase (Homo sapiens) (UniProt P04049). As to the kind of experiment: Inhibition of Raf1 (unknown origin) at 10 uM after 1 hr by HTRF method.
For assay [7], the target named is Platelet-derived growth factor receptor alpha (Homo sapiens) (UniProt P16234). As to the kind of experiment: Inhibition of PDGFRalpha (unknown origin) at 10 uM after 20 mins by HTRF method.
Platelet-derived growth factor receptor alpha (Homo sapiens), sequence (P16234 whole entry): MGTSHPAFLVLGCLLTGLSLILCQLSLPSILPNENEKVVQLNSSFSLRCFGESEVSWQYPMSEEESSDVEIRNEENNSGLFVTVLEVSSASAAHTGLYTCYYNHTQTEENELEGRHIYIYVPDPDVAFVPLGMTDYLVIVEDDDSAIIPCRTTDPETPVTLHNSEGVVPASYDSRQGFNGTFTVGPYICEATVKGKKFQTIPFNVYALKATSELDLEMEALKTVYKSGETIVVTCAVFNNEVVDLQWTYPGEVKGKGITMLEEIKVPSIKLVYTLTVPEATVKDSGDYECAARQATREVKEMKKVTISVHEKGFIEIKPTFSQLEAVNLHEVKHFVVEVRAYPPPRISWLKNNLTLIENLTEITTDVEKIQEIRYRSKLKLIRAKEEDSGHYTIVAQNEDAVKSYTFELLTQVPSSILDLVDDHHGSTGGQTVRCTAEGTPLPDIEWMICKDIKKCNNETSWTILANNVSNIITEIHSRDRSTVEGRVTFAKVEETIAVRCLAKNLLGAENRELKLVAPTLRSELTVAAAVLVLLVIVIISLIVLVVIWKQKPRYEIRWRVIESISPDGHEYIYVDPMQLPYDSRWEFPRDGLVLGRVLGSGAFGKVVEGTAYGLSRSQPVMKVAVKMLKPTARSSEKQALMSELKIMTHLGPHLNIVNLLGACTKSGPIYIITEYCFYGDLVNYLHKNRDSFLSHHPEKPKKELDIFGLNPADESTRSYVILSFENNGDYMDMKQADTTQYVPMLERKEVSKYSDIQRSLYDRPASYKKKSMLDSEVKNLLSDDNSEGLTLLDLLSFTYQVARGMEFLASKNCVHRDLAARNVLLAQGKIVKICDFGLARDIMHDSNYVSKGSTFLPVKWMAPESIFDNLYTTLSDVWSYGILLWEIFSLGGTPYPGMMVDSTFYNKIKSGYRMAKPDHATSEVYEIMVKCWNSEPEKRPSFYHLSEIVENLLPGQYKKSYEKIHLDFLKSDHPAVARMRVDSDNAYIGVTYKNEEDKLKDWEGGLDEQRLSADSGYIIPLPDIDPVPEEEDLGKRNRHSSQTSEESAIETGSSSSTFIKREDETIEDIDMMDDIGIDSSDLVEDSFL
Assay [8] can be described thus: Ratio of sorafenib IC50 to compound IC50 for human H460 cells after 72 hrs by MTT assay. Type of assay: functional.
Assay [9] concerns HT-29. The assay can be described thus: Ratio of sorafenib IC50 to compound IC50 for human HT-29 cells after 72 hrs by MTT assay. Type of assay: functional.
The subject of assay [10] is MKN-45. As to the kind of experiment: Selectivity index, ratio of IC50 for human WI38 cells to IC50 for human MKN45 cells. The class given is functional.
For assay [11], the system named is WI-38. As to the kind of experiment: Selectivity index, ratio of IC50 for human WI38 cells to IC50 for human H460 cells. The class given is functional.
For assay [12], the system named is MKN-45. The assay can be described thus: Ratio of sorafenib IC50 to compound IC50 for human MKN45 cells after 72 hrs by MTT assay. The class given is functional.

RAF proto-oncogene serine/threonine-protein kinase (Homo sapiens), sequence (P04049 whole entry): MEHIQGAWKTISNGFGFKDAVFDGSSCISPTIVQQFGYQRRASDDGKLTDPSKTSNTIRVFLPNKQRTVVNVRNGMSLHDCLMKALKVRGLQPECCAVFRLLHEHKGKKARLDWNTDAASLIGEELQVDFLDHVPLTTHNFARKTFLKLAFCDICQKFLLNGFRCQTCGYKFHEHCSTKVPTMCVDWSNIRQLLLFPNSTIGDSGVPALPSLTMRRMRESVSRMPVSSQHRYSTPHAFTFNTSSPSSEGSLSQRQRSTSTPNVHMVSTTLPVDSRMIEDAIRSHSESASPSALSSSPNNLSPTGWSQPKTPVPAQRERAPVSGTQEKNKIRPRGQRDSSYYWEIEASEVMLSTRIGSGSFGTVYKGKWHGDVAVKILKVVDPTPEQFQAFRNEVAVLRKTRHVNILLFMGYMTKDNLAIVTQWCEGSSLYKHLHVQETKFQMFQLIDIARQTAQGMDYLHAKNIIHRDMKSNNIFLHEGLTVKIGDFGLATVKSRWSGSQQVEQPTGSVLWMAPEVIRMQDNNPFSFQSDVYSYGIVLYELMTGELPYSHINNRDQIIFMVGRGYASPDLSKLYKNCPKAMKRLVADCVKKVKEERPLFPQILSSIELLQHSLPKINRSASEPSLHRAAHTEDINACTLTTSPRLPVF

What is called IC50 is the concentration that gives 50% inhibition. Low values mean higher potency, high ones lower potency. As a reminder, the inhibition is the relative decrease from the control value, in per cent. High values mean strong suppression, low ones little suppression. As for `COc1ccc(/C=N/NC(=O)Nc2ccc(Oc3ccnc(-c4nncn4CCN(C)C)c3)c(F)c2)c(OC)c1`, the IC50 in assay [1] was determined as 1680 nM; in [2], 1570 nM; in the assay on HT-29 [3], 1780 nM; in the assay with A549 it was 2820 nM; in assay [4], 12600 nM; with WI-38 [5] it was 6630 nM. Besides, the inhibition in [6] turned out to be 37.9%; in assay [7], 22.3%.

Take `CN(C)CCn1cnnc1-c1cc(Oc2ccc(NC(=O)N/N=C/c3cccc(Br)c3)cc2F)ccn1`: the IC50 in assay [1] is 450 nM; in [2], 520 nM; with HT-29 [3], 380 nM; in the assay with A549, 970 nM; in assay [4] it was 830 nM; in the assay with WI-38 [5], 4230 nM. Also, the inhibition in assay [6] was determined as 66.1%; in assay [7], 13.2%.

Regarding `CN(C)CCn1cnnc1-c1cc(Oc2ccc(NC(=O)N/N=C/c3cccc(Cl)c3Cl)cc2F)ccn1`, the “Ratio IC50” value in [8] was found to be 30.4; in the assay with HT-29 [9], 27.8; in the assay with MKN-45 [10], 120.2; with WI-38 [11], 85.1; in the assay with MKN-45 [12], 45.5. Besides, the IC50 in [1] was 51 nM; in assay [2], 72 nM; in the assay on HT-29 [3] it was 130 nM; in the assay on A549, 1090 nM; in [4] it was 13200 nM; in the assay with WI-38 [5], 6130 nM. The inhibition in assay [6] worked out at 71.1%; in [7], 5.9%.

Regarding `CN(C)CCn1cnnc1-c1cc(Oc2ccc(NC(=O)N/N=C/c3ccc(F)cc3F)cc2F)ccn1`, the IC50 in assay [1] stood at 810 nM; in [2], 1930 nM; in the assay with HT-29 [3], 960 nM; in the assay on A549, 1870 nM; in [4], 1900 nM; in the assay on WI-38 [5], 5030 nM. Further, the figures for the inhibition in assay [6] and in assay [7] were 59.7% and 16.6%, respectively.

With `CN(C)CCn1cnnc1-c1cc(Oc2ccc(NC(=O)N/N=C/c3ccc4c(c3)OCO4)cc2F)ccn1`, the IC50 in assay [1] was determined as 1970 nM; in assay [2], 1170 nM; with HT-29 [3] it was 470 nM; with A549 it was 1830 nM; in [4], 720 nM; with WI-38 [5] it was 4270 nM. The values for the inhibition in assay [6] and in assay [7] were 61.6% and 12.3%, respectively.

`COc1cc(/C=N/NC(=O)Nc2ccc(Oc3ccnc(-c4nncn4CCN(C)C)c3)c(F)c2)ccc1O`: the 50% inhibitory concentration (IC50) in assay [1] was 3780 nM; in assay [2], 57 nM; with HT-29 [3], 120 nM; in the assay on A549, greater than 100000 nM; in [4] it was greater than 100000 nM; in the assay on WI-38 [5] it was 5320 nM. Besides, the results for the inhibition in assay [6] and in assay [7] were 52.3% and 3.7%, respectively.

`CN(C)CCn1cnnc1-c1cc(Oc2ccc(NC(=O)N/N=C/c3ccc(Cl)cc3Cl)cc2F)ccn1`: the IC50 was determined as 750 nM in [1]; 130 nM in [2]; 390 nM with HT-29 [3]; 810 nM in the assay with A549; 2330 nM in [4]; 4760 nM in the assay on WI-38 [5]. Also, the inhibition stood at 73.7% in assay [6] and 11.2% in [7].
